Values after ≈ are worked out from the molar mass of the structure shown.
What was measured:
Acinetobacter baumannii [1] = experiment: Antimicrobial activity against Acinetobacter baumannii isolate AB5674 incubated for 16 to 20 hrs by broth microdilution method; type: functional
Procedure, shortened: (§1)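 CLSI broth microdilution in CAMHB, twofold dilutions at final 0.250–128 µg/mL, each in triplicate. Overnight colonies from 5% horse blood agar were suspended in PBS to OD600 0.1 and diluted to a starting inoculum of 5 x 10^5 CFU/mL. Incubated 37 °C for 16–20 h. MIC is the lowest concentration with no visible growth. Quality control used E. coli ATCC 25922 with ampicillin. Final DMSO <1%.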

Acinetobacter baumannii [2] = experiment: Antimicrobial activity against Acinetobacter baumannii isolate AB4795 incubated for 16 to 20 hrs by broth microdilution method; type: functional; procedure, shortened: as §1
Acinetobacter baumannii [3] = experiment: Antimicrobial activity against Acinetobacter baumannii isolate AB585 incubated for 16 to 20 hrs by broth microdilution method; type: functional; procedure, shortened: as §1
Acinetobacter baumannii [4] = experiment: Antimicrobial activity against Acinetobacter baumannii isolate AB0967 incubated for 16 to 20 hrs by broth microdilution method; type: functional; procedure, shortened: as §1
Acinetobacter baumannii [5] = experiment: Antimicrobial activity against Acinetobacter baumannii isolate AB5075 incubated for 16 to 20 hrs by broth microdilution method; type: functional; procedure, shortened: as §1
Acinetobacter baumannii [6] = experiment: Antimicrobial activity against Acinetobacter baumannii ATCC AB17978 incubated for 16 to 20 hrs by broth microdilution method; type: functional; procedure, shortened: as §1
Acinetobacter baumannii [7] = experiment: Antimicrobial activity against Acinetobacter baumannii isolate AB4052 incubated for 16 to 20 hrs by broth microdilution method; type: functional; procedure, shortened: as §1
Acinetobacter baumannii [8] = experiment: Antimicrobial activity against Acinetobacter baumannii isolate AB5711 incubated for 16 to 20 hrs by broth microdilution method; type: functional; procedure, shortened: as §1
Acinetobacter baumannii [9] = experiment: Antimicrobial activity against Acinetobacter baumannii isolate AB499 incubated for 16 to 20 hrs by broth microdilution method; type: functional; procedure, shortened: as §1
Acinetobacter baumannii [10] = experiment: Antimicrobial activity against Acinetobacter baumannii isolate AB3638 incubated for 16 to 20 hrs by broth microdilution method; type: functional; procedure, shortened: as §1
Acinetobacter baumannii [11] = experiment: Antimicrobial activity against Acinetobacter baumannii isolate AB5075 assessed as reduction in bacterial colony count at 32 ug/ml incubated for 24 hrs by time kill kinetics assay relative to initial bacterial inoculum; type: functional
Procedure, shortened: (§2)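 Time-kill assay on AB5075. 1 mL CAMHB containing compound at 1, 2, 4 or 8× MIC was seeded with 5–7 x 10^5 CFU/mL and shaken at 37 °C for 24 h. Aliquots taken at 0, 6, 12 and 24 h were serially diluted, plated on LB agar and incubated 24 h at 37 °C before counting. Result given as log10 CFU/mL decrease versus initial inoculum. No-drug control; duplicate runs.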

Acinetobacter baumannii [12] = experiment: Antimicrobial activity against Acinetobacter baumannii ATCC AB19606 incubated for 16 to 20 hrs by broth microdilution method; type: functional; procedure, shortened: as §1
Acinetobacter baumannii [13] = experiment: Antimicrobial activity against Acinetobacter baumannii isolate AB0087 incubated for 16 to 20 hrs by broth microdilution method; type: functional; procedure, shortened: as §1
Acinetobacter baumannii [14] = experiment: Antimicrobial activity against Acinetobacter baumannii isolate AB4957 incubated for 16 to 20 hrs by broth microdilution method; type: functional; procedure, shortened: as §1
Acinetobacter baumannii [15] = experiment: Antimicrobial activity against Acinetobacter baumannii isolate AB3560 incubated for 16 to 20 hrs by broth microdilution method; type: functional; procedure, shortened: as §1
Acinetobacter baumannii [16] = experiment: Antimicrobial activity against Acinetobacter baumannii isolate AB5075 assessed as reduction in bacterial colony count at 64 ug/ml incubated for 24 hrs by time kill kinetics assay relative to initial bacterial inoculum; type: functional; procedure, shortened: as §2
Acinetobacter baumannii [17] = experiment: Antimicrobial activity against Acinetobacter baumannii isolate AB5075 assessed as reduction in bacterial colony count at 16 ug/ml incubated for 24 hrs by time kill kinetics assay relative to initial bacterial inoculum; type: functional; procedure, shortened: as §2
Acinetobacter baumannii [18] = experiment: Antimicrobial activity against Acinetobacter baumannii isolate AB5075 assessed as reduction in bacterial colony count at 128 ug/ml incubated for 24 hrs by time kill kinetics assay relative to initial bacterial inoculum; type: functional; procedure, shortened: as §2
Acinetobacter baumannii [19] = experiment: Bactericidal activity against Acinetobacter baumannii isolate AB5075 assessed as reduction in bacterial colony count at 32 ug/ml incubated for 30 mins by time kill kinetics assay relative to initial bacterial inoculum relative to control; set-up: scale not given: the % may be the effect or the level left
Acinetobacter baumannii [20] = experiment: Antimicrobial activity against Acinetobacter baumannii isolate AB5075 assessed as reduction in bacterial colony count at 32 ug/ml incubated for 30 mins by time kill kinetics assay relative to initial bacterial inoculum

Row | MIC (Acinetobacter baumannii [1]) | MIC (Acinetobacter baumannii [2]) | MIC (Acinetobacter baumannii [3]) | MIC (Acinetobacter baumannii [4]) | MIC (Acinetobacter baumannii [5]) | MIC (Acinetobacter baumannii [6]) | MIC (Acinetobacter baumannii [7]) | MIC (Acinetobacter baumannii [8]) | MIC (Acinetobacter baumannii [9]) | MIC (Acinetobacter baumannii [10]) | MIC (Acinetobacter baumannii [12]) | MIC (Acinetobacter baumannii [13]) | MIC (Acinetobacter baumannii [14]) | MIC (Acinetobacter baumannii [15]) | SMILES | Activity (Acinetobacter baumannii [11]) | Activity (Acinetobacter baumannii [16]) | Activity (Acinetobacter baumannii [17]) | Activity (Acinetobacter baumannii [18]) | Activity (Acinetobacter baumannii [19]) | Activity (Acinetobacter baumannii [20])
1 | 16 µg/mL (≈ 76.8 µM) | 8 µg/mL (≈ 38.4 µM) | 8 µg/mL (≈ 38.4 µM) | 16 µg/mL (≈ 76.8 µM) | 16 µg/mL (≈ 76.8 µM) | 16 µg/mL (≈ 76.8 µM) | 32 µg/mL (≈ 154 µM) | 16 µg/mL (≈ 76.8 µM) | 1 µg/mL (≈ 4.8 µM) | 16 µg/mL (≈ 76.8 µM) | 16 µg/mL (≈ 76.8 µM) | 2 µg/mL (≈ 9.6 µM) | 32 µg/mL (≈ 154 µM) | 32 µg/mL (≈ 154 µM) | CCOCCC(=O)NNc1ccccc1 | 1.02 log10CFU/ml | 1.42 log10CFU/ml | 0.73 log10CFU/ml | 2.1 log10CFU/ml | – | –
2 | 16 µg/mL (≈ 54.7 µM) | 8 µg/mL (≈ 27.4 µM) | 8 µg/mL (≈ 27.4 µM) | 16 µg/mL (≈ 54.7 µM) | 16 µg/mL (≈ 54.7 µM) | 16 µg/mL (≈ 54.7 µM) | 32 µg/mL (≈ 109 µM) | 32 µg/mL (≈ 109 µM) | 1 µg/mL (≈ 3.42 µM) | 16 µg/mL (≈ 54.7 µM) | 16 µg/mL (≈ 54.7 µM) | 4 µg/mL (≈ 13.7 µM) | 32 µg/mL (≈ 109 µM) | 32 µg/mL (≈ 109 µM) | CCO[C@@H]1CCC[C@H](CC(=O)NNc2ccccc2)[C@H]1O | 0.75 log10CFU/ml | 1.24 log10CFU/ml | 0.46 log10CFU/ml | 1.74 log10CFU/ml | – | –

Row | SMILES | MIC (Acinetobacter baumannii [1]) | MIC (Acinetobacter baumannii [2]) | MIC (Acinetobacter baumannii [3]) | MIC (Acinetobacter baumannii [4]) | MIC (Acinetobacter baumannii [5]) | MIC (Acinetobacter baumannii [6]) | MIC (Acinetobacter baumannii [7]) | MIC (Acinetobacter baumannii [8]) | MIC (Acinetobacter baumannii [9]) | MIC (Acinetobacter baumannii [10]) | MIC (Acinetobacter baumannii [12]) | MIC (Acinetobacter baumannii [13]) | MIC (Acinetobacter baumannii [14]) | MIC (Acinetobacter baumannii [15]) | Activity (Acinetobacter baumannii [11]) | Activity (Acinetobacter baumannii [16]) | Activity (Acinetobacter baumannii [17]) | Activity (Acinetobacter baumannii [18]) | Activity (Acinetobacter baumannii [19]) | Activity (Acinetobacter baumannii [20])
3 | Oc1ccc(Cl)cc1Cc1cc(Cl)ccc1O [DICHLOROPHEN] | 16 µg/mL (≈ 59.5 µM) | 16 µg/mL (≈ 59.5 µM) | 8 µg/mL (≈ 29.7 µM) | 16 µg/mL (≈ 59.5 µM) | 32 µg/mL (≈ 119 µM) | 16 µg/mL (≈ 59.5 µM) | 16 µg/mL (≈ 59.5 µM) | 16 µg/mL (≈ 59.5 µM) | 8 µg/mL (≈ 29.7 µM) | 16 µg/mL (≈ 59.5 µM) | 16 µg/mL (≈ 59.5 µM) | 8 µg/mL (≈ 29.7 µM) | 16 µg/mL (≈ 59.5 µM) | 16 µg/mL (≈ 59.5 µM) | – | – | – | – | 99.9% | >=3 log10CFU/ml
